{"data": "Published values gathered from unrelated publications", "target": "Serine/threonine-protein kinase pim-1 (PIM1, Homo sapiens, UniProt P11309)", "note": "Each line is one published result; the experiments were not run side by side."}
{"Structure (SMILES)": "CC(C)S(=O)(=O)c1ccc2nccc(Nc3ccc4sc(C5CCCC5)nc4c3)c2c1", "effect on": "enzyme activity", "action": "inhibitor", "tested at": "1 µM", "measurement": "activity vs control", "result": "101%"}
{"Structure (SMILES)": "C#Cc1cnc(Nc2ccnc(CO)c2)nc1Nc1ccccc1S(C)(=O)=NC#N (centres unmarked)", "effect on": "cell-free assay", "tested at": "1 µM", "measurement": "remaining signal", "result": "87%"}
{"Structure (SMILES)": "CN1CCN(C(=O)c2ccc(NC(=O)Nc3ccc(N(C)c4ccnc(Nc5ccc(CS(C)(=O)=O)cc5)n4)cc3)cc2)CC1", "effect on": "binding", "tested at": "1 µM", "measurement": "remaining binding", "result": "100%"}
{"Structure (SMILES)": "N#Cc1ccc(NC(=O)Nc2ccccc2)cc1", "effect on": "cell-free assay", "method": "competition with immobilised ligand", "tested at": "25 µM", "measurement": "remaining binding", "result": "87%"}
{"Structure (SMILES)": "CC(=O)ON=C1C=CC(=C(C#N)c2ccccc2)C=C1", "effect on": "enzyme activity", "action": "inhibitor", "method": "ADP detection", "tested at": "20 µM", "measurement": "activity vs control", "result": "102%"}
{"Structure (SMILES)": "COc1ccc2oc(-c3ccc4nc(N)oc4c3)c/c(=N\\c3ccccc3NC(=O)CCN)c2c1", "effect on": "binding", "tested at": "1 µM", "measurement": "remaining binding", "result": "119%"}
{"Structure (SMILES)": "CC#CC(=O)N1CCC[C@H]1c1nc(-c2ccc(C(=O)Nc3ccccn3)cc2)c2c(N)nccn12", "effect on": "enzyme activity", "action": "inhibitor", "tested at": "1 µM", "measurement": "inhibition", "result": "0%"}
{"Structure (SMILES)": "CCCCC(=O)Nc1ccc(-c2ccc3ncn(CCC)c(=O)c3c2)cn1", "effect on": "binding", "method": "competition with immobilised ligand", "tested at": "0.5 µM", "measurement": "remaining binding", "result": "100%"}
{"Structure (SMILES)": "C1=C/COCc2cc(ccc2OCCN2CCCC2)Nc2nccc(n2)-c2cccc(c2)COC/1", "effect on": "binding", "tested at": "0.1 µM", "measurement": "remaining binding", "result": "100%"}
{"Structure (SMILES)": "C=CC(=O)N1CCC([C@@H]2CCNc3c(C(N)=O)c(-c4ccc(Oc5ccccc5)cc4)nn32)CC1", "effect on": "enzyme activity", "action": "inhibitor", "tested at": "1 µM", "measurement": "inhibition", "result": "6%"}
{"Structure (SMILES)": "C[C@H]1CC[C@H](n2c3cnccc3c3cnc(Nc4ccc5c(n4)CCN(C(=O)CO)C5)nc32)CC1", "effect on": "cell-free assay", "tested at": "1 µM", "measurement": "remaining signal", "result": "59%"}
